7 molecules from ChEMBL document CHEMBL1141780, “Diterpenoid, steroid, and triterpenoid agonists of liver X receptors from diversified terrestrial plants and marine sources” (J Nat Prod, 2005) can be followed below.

Calls of active or inactive are those of the source. The rule behind the calls is not given here.

The target of one experiment is T1, Oxysterols receptor LXR-beta (Homo sapiens, UniProt P55055).
T1 sequence (P55055 whole entry): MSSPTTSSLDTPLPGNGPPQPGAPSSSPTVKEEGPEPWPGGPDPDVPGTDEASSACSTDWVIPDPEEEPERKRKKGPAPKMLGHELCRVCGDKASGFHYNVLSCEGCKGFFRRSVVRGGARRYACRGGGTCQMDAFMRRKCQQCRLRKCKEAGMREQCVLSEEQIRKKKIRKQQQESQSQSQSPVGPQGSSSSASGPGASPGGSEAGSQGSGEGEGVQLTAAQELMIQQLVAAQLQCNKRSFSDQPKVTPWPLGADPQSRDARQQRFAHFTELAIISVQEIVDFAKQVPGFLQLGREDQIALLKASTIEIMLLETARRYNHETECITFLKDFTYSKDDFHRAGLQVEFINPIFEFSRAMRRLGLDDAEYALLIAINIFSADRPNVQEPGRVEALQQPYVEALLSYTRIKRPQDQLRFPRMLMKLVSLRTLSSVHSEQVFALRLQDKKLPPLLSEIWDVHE
The experiment can be described thus: Agonist activity at human recombinant LXRbeta expressed in Escherichia coli BL21 cells assessed as association of recombinant SRC1 to LXRbeta ligand binding domain by HTRF assay.
Conditions: not given
(In general: Time-resolved FRET reads energy transfer from a long-lived donor to a nearby acceptor.)
For orientation: EC50 means the concentration giving half of the maximal effect. As to `CC(C)=CCC[C@@H](C)[C@H]1C[C@H](O)[C@@]2(C)C3=CC[C@H]4C(C)(C)[C@@H](O)CC[C@]4(C)C3=CC[C@]12C`, the EC50 was above 50000 nM.

`C=C[C@@]1(C)CC=C2[C@@H](CC[C@@H]3[C@](C)(C(=O)NCC45CC6CC(CC(C6)C4)C5)CCC[C@@]23C)C1`: the EC50 was above 50000 nM.

As for `C=C[C@@]1(C)CC=C2[C@@H](CC[C@@H]3[C@](C)(C(=O)O)CCC[C@@]23C)C1`, the EC50 is above 50000 nM.

The target of another experiment is T2, Oxysterols receptor LXR-alpha (Homo sapiens) (UniProt Q13133).
T2 sequence (whole entry): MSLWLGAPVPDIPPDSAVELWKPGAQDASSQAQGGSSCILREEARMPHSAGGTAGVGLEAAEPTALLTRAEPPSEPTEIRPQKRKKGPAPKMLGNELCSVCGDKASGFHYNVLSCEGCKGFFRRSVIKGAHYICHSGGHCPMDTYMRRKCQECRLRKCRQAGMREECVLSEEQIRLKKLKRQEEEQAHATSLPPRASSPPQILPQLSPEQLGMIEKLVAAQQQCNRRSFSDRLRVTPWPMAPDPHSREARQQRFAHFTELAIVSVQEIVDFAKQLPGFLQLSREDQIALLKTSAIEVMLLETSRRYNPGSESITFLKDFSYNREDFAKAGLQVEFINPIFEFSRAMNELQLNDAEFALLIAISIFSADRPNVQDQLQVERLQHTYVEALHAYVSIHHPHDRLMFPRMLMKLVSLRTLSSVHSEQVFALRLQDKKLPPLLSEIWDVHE
The experiment can be described thus: Activity of human recombinant LXRalpha ligand binding domain-mediated transcriptional activity in human HEK293 cells with Gal4 reporter plasmid at 30 uM by luciferase reporter assay. It is filed as cell-based.
Conditions: not given
A digest of the protocol:
(§1)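 Cell-based transactivation in HEK-293 cells with chimeric constructs: yeast Gal4 DNA-binding domain fused to the hinge region and LBD of LXRα or LXRβ. Agonist activity is read as fold induction over DMSO control.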
Consider `CC(C)[C@H](C)[C@@]1(C)C[C@@H]1[C@@H](C)[C@H]1CC[C@H]2[C@@H]3CC=C4C[C@@H](O)CC[C@]4(C)[C@@]3(O)[C@H](O)C[C@]12C`, for which the fold change (FC) amounted to 10.1.

A further experiment concerns the target T2, Oxysterols receptor LXR-alpha (Homo sapiens). The experiment can be described thus: Activity of human recombinant LXRalpha ligand binding domain-mediated transcriptional activity in human HEK293 cells with Gal4 reporter plasmid at 100 uM by luciferase reporter assay. Format: cell-based.
Conditions: not given
A digest of the protocol: as §1
On the technique in general: A reporter such as luciferase makes a cellular process visible.
As to `C=C[C@@]1(C)CC=C2[C@@H](CC[C@@H]3[C@](C)(C(=O)O)CCC[C@@]23C)C1`, the fold change (FC) came to 15.9.

The next experiment deals with T3, Oxysterols receptor LXR-alpha (Homo sapiens, UniProt Q13133).
T3 sequence (Q13133 whole entry): T2 sequence (whole entry)
The experiment can be described thus: Agonist activity at human recombinant LXRalpha expressed in Escherichia coli BL21 cells assessed as association of recombinant SRC1 to LXRalpha ligand binding domain by HTRF assay.
Conditions: not given
`C=C(CC[C@@H](C)[C@H]1CC[C@H]2[C@@H]3[C@@H](O)[C@@H](O)[C@@]4(O)C[C@@H](O)CC[C@]4(C)[C@H]3CC[C@]12C)C(C)C`: the 50% effective concentration (EC50) was found to be 170 nM.

As for `CC(C)[C@H](C)[C@@]1(C)C[C@@H]1[C@@H](C)[C@H]1CC[C@H]2[C@@H]3C[C@@H](O)[C@@]4(O)C[C@@H](O)CC[C@]4(C)[C@@]3(O)[C@H](O)C[C@]12C`, the EC50 was determined as 50 nM.

With `CC(C)[C@H](C)[C@@]1(C)C[C@@H]1[C@@H](C)[C@H]1CC[C@H]2[C@@H]3CC=C4C[C@@H](O)CC[C@]4(C)[C@@]3(O)[C@H](O)C[C@]12C`, the EC50 is 450 nM.

With `CC(C)=CCC[C@@H](C)[C@H]1C[C@H](O)[C@@]2(C)C3=CC[C@H]4C(C)(C)[C@@H](O)CC[C@]4(C)C3=CC[C@]12C`, the EC50 was 30 nM.

In the case of `CC(C)CCC[C@@H](C)[C@H]1CC[C@H]2C3=CC(=O)[C@H]4C[C@@H](O)CC[C@]4(C)[C@@]3(O)CC[C@]12C` [VIPERIDONE], the EC50 was above 15000 nM.

As to `C=C[C@@]1(C)CC=C2[C@@H](CC[C@@H]3[C@](C)(C(=O)NCC45CC6CC(CC(C6)C4)C5)CCC[C@@]23C)C1`, the EC50 was above 50000 nM.

For `C=C[C@@]1(C)CC=C2[C@@H](CC[C@@H]3[C@](C)(C(=O)O)CCC[C@@]23C)C1`, the EC50 is 180 nM.

The next experiment deals with T2, Oxysterols receptor LXR-alpha (Homo sapiens). The experiment can be described thus: Activity of human recombinant LXRalpha ligand binding domain-mediated transcriptional activity in human HEK293 cells with Gal4 reporter plasmid at 2.2 uM by luciferase reporter assay.
Conditions: not given
It is filed as cell-based. Put shortly:
as §1
`CC(C)=CCC[C@@H](C)[C@H]1C[C@H](O)[C@@]2(C)C3=CC[C@H]4C(C)(C)[C@@H](O)CC[C@]4(C)C3=CC[C@]12C`: the fold change (FC) came to 8.

The next experiment deals with T4, Oxysterols receptor LXR-beta (Homo sapiens) (UniProt P55055).
T4 sequence (whole entry): T1 sequence (P55055 whole entry)
The note with it: BL21.
As usually defined, the LC50 is the concentration that kills 50% of the test population. For `CC(C)[C@H](C)[C@@]1(C)C[C@@H]1[C@@H](C)[C@H]1CC[C@H]2[C@@H]3C[C@@H](O)[C@@]4(O)C[C@@H](O)CC[C@]4(C)[C@@]3(O)[C@H](O)C[C@]12C`, the LC50 was determined as 200 nM.

With `CC(C)[C@H](C)[C@@]1(C)C[C@@H]1[C@@H](C)[C@H]1CC[C@H]2[C@@H]3CC=C4C[C@@H](O)CC[C@]4(C)[C@@]3(O)[C@H](O)C[C@]12C`, the LC50 stood at 50000 nM.

`CC(C)=CCC[C@@H](C)[C@H]1C[C@H](O)[C@@]2(C)C3=CC[C@H]4C(C)(C)[C@@H](O)CC[C@]4(C)C3=CC[C@]12C`: the LC50 was above 15000 nM.

For `C=C[C@@]1(C)CC=C2[C@@H](CC[C@@H]3[C@](C)(C(=O)NCC45CC6CC(CC(C6)C4)C5)CCC[C@@]23C)C1`, the LC50 is above 50000 nM.

The molecule `C=C[C@@]1(C)CC=C2[C@@H](CC[C@@H]3[C@](C)(C(=O)O)CCC[C@@]23C)C1` showed an LC50 of 1490 nM.

The target in the next experiment is T4, Oxysterols receptor LXR-beta (Homo sapiens). The experiment can be described thus: Agonist activity at human recombinant LXRbeta expressed in Escherichia coli BL21 cells assessed as association of recombinant SRC1 to LXRbeta ligand binding domain at 10 uM by HTRF assay.
Conditions: not given
For `C=C(CC[C@@H](C)[C@H]1CC[C@H]2[C@@H]3[C@@H](O)[C@@H](O)[C@@]4(O)C[C@@H](O)CC[C@]4(C)[C@H]3CC[C@]12C)C(C)C`, the result was inactive.

In the case of `CC(C)[C@H](C)[C@@]1(C)C[C@@H]1[C@@H](C)[C@H]1CC[C@H]2[C@@H]3C[C@@H](O)[C@@]4(O)C[C@@H](O)CC[C@]4(C)[C@@]3(O)[C@H](O)C[C@]12C`, the outcome was inactive.

For the next experiment the target is unchanged. The experiment can be described thus: Activity of human recombinant LXRbeta ligand binding domain-mediated transcriptional activity in human HEK293 cells with Gal4 reporter plasmid at 30 uM by luciferase reporter assay. It is filed as cell-based.
Conditions: not given
A digest of the protocol: as §1
Regarding `CC(C)[C@H](C)[C@@]1(C)C[C@@H]1[C@@H](C)[C@H]1CC[C@H]2[C@@H]3CC=C4C[C@@H](O)CC[C@]4(C)[C@@]3(O)[C@H](O)C[C@]12C`, the outcome was inactive.

A further experiment shares this target. The experiment can be described thus: Activity of human recombinant LXRbeta ligand binding domain-mediated transcriptional activity in human HEK293 cells with Gal4 reporter plasmid at 100 uM by luciferase reporter assay. Format: cell-based.
Conditions: not given
Put shortly: as §1
`C=C[C@@]1(C)CC=C2[C@@H](CC[C@@H]3[C@](C)(C(=O)O)CCC[C@@]23C)C1`: the fold change (FC) amounted to 5.6.

The target in another experiment is Liver X receptor (LXR alpha AND LXR beta) (Homo sapiens) (UniProt Q13133+P55055). The experiment in a line: Selectivity of human recombinant LXRalpha over human recombinant LXRbeta. It is filed as protein assay.
Conditions: not given
With `CC(C)[C@H](C)[C@@]1(C)C[C@@H]1[C@@H](C)[C@H]1CC[C@H]2[C@@H]3CC=C4C[C@@H](O)CC[C@]4(C)[C@@]3(O)[C@H](O)C[C@]12C`, the fold change (FC) was 40.
